# In ChEMBL document CHEMBL1134388, “Nonpeptide cholecystokinin-2 receptor agonists” (J Med Chem, 2001):
# Calls of active or inactive are those of the source. The rule behind the calls is not given here.
# Columns and labels:
# [1] = target: T1, Gastrin/cholecystokinin type B receptor (Mus musculus) (UniProt P56481); experiment: Antagonistic activity against CCK2 receptor in mouse cortex assay using [125 I]-BH-CCK-8S; format: functional, tissue-based
# T1 sequence (whole entry): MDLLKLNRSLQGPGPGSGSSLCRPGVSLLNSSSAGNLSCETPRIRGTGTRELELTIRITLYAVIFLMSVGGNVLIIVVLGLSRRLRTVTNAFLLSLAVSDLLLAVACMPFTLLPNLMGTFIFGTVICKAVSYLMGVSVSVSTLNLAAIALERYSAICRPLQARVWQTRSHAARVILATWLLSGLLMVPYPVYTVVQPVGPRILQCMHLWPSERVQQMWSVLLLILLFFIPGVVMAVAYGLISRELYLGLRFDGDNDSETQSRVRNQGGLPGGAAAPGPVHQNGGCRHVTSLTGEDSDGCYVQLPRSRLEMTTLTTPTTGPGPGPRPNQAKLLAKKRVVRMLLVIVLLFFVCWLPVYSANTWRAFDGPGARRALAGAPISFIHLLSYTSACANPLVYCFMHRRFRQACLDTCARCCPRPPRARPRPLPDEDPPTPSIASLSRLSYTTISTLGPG
# How it was run: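 Radioligand competition binding to CCK2 sites in mouse cerebral cortex homogenates against 20 pM [125I]BH-CCK-8S; pKB reported as mean ± SEM from at least three separate experiments.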
# [2] = target: T2, Gastrin/cholecystokinin type B receptor (Rattus norvegicus) (UniProt P30553); experiment: Antagonistic activity against CCK2 receptor in rat stomach; format: functional, tissue-based
# T2 sequence (whole entry): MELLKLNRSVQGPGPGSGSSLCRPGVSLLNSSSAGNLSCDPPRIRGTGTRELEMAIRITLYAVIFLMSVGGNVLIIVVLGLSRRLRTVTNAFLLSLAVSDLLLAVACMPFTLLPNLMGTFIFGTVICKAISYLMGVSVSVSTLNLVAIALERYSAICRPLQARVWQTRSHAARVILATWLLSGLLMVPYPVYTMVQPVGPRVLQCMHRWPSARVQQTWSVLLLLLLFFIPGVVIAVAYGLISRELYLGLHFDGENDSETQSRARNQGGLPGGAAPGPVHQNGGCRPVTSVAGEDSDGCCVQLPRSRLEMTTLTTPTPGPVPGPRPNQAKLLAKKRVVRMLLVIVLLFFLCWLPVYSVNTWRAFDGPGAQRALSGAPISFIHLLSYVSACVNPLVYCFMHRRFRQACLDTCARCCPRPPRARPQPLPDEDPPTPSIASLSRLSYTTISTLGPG
# Mus musculus [3] = organism: Mus musculus; experiment: Effect on acid secretion was determined in isolated,lumen-perfused immature mouse stomach; Acid secretion; format: functional
# How it was run: (§1)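 Isolated, lumen-perfused mouse stomach; compound applied alone and acid secretion observed, scored as present or absent. Tested as bis(N-methyl-D-glucamine) salts.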
# Mus musculus [4] = organism: Mus musculus; experiment: Charecterization of agonist response of ligand in mouse stomach bioassay; format: functional
# Mus musculus [5] = organism: Mus musculus; experiment: Charecterization of agonist response of ligand in mouse stomach bioassay measured as affinity of L-365260; format: functional
# Mus musculus [6] = organism: Mus musculus; experiment: Effect on acid secretion was determined in isolated,lumen-perfused immature mouse stomach; No acid secretion; format: functional; how it was run: as §1
pKB [1],pKB [2],Structure (SMILES),Acid secretion (Mus musculus [3]),pA50 (Mus musculus [4]),Kb (Mus musculus [5]; read-out: pA2 (converted)) [nM],pKB (Mus musculus [5]),Acid secretion (Mus musculus [6])
8.96,9.9,O=C(O)c1cc(NC(=O)[C@H](Cc2ccccc2)NC(=O)c2cc3cc[nH]c3cc2C(=O)NCC23CC4CC(CC(C4)C2)C3)cc(C(=O)O)c1,,,,,
8.44,7.35,CCCCn1ccc2cc(C(=O)N[C@@H](Cc3ccccc3)C(=O)Nc3cc(C(=O)O)cc(C(=O)O)c3)c(C(=O)NCC34CC5CC(CC(C5)C3)C4)cc21,Active,,,,
8.42,9.8,Cn1ccc2cc(C(=O)N[C@@H](Cc3ccccc3)C(=O)Nc3cc(C(=O)O)cc(C(=O)O)c3)c(C(=O)NCC34CC5CC(CC(C5)C3)C4)cc21 (stereo in doubt; 3) [listing 1 of 2 here],Active,,,,
9.43,8.99,Cn1ccc2cc(C(=O)N[C@@H](Cc3ccccc3)C(=O)Nc3cc(C(=O)O)cc(C(=O)O)c3)c(C(=O)NCC34CC5CC(CC(C5)C3)C4)cc21 (stereo in doubt; 4) [listing 1 of 2 here],Active,,,,
7.52,6.86,CCCCn1ccc2cc(C(=O)NCC34CC5CC(CC(C5)C3)C4)c(C(=O)N[C@@H](Cc3ccccc3)C(=O)Nc3cc(C(=O)O)cc(C(=O)O)c3)cc21,Active,,,,
7.6,8.95,Cn1cnc2cc(C(=O)N[C@@H](Cc3ccccc3)C(=O)Nc3cc(C(=O)O)cc(C(=O)O)c3)c(C(=O)NCC34CC5CC(CC(C5)C3)C4)cc21,Active,,,,
8.74,8.72,CC(=O)n1ccc2cc(C(=O)N[C@@H](Cc3ccccc3)C(=O)Nc3cc(C(=O)O)cc(C(=O)O)c3)c(C(=O)NCC34CC5CC(CC(C5)C3)C4)cc21,,,,,
8.36,8.57,Cn1ccc2cc(C(=O)NCC34CC5CC(CC(C5)C3)C4)c(C(=O)N[C@@H](Cc3ccccc3)C(=O)Nc3cc(C(=O)O)cc(C(=O)O)c3)cc21,Active,7.94,,,
,,CSCC[C@H](NC(=O)[C@H](Cc1c[nH]c2ccccc12)NC(=O)CCNC(=O)OC(C)(C)C)C(=O)N[C@@H](CC(=O)O)C(=O)N[C@@H](Cc1ccccc1)C(N)=O [PENTAGASTRIN],,7.73,9.77,,
,,Cn1ccc2cc(C(=O)N[C@@H](Cc3ccccc3)C(=O)Nc3cc(C(=O)O)cc(C(=O)O)c3)c(C(=O)NCC34CC5CC(CC(C5)C3)C4)cc21 (stereo in doubt; 3) [listing 2 of 2 here],,8.4,,7.04,
7.87,9.26,O=C(O)c1cc(NC(=O)[C@H](Cc2ccccc2)NC(=O)c2cc3[nH]ccc3cc2C(=O)NCC23CC4CC(CC(C4)C2)C3)cc(C(=O)O)c1,,,,,inactive
,,Cn1ccc2cc(C(=O)N[C@@H](Cc3ccccc3)C(=O)Nc3cc(C(=O)O)cc(C(=O)O)c3)c(C(=O)NCC34CC5CC(CC(C5)C3)C4)cc21 (stereo in doubt; 4) [listing 2 of 2 here],,8.69,,7.02,
